# Laboratory results published in ChEMBL document CHEMBL4513216, “Probing the Open Global Health Chemical Diversity Library for Multistage-Active Starting Points for Next-Generation Antimalarials” (ACS Infect Dis, 2020).
# Test: Toxicity liver stage against HepG2, at 10uM
# Format: cell-based
# Design: test concentration 10 uM, cell line HepG2-A16-CD81EGFP
# Conditions: human, HepG2-A16-CD81EGFP cells; read-out: INHIBITION
# Outline: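 Uninfected HepG2-A16-CD81EGFP cells, 3 × 10^3 per well, 1536-well, plated on prespotted compound at 10 μM final, parasite-free screening media added to match infected plates; puromycin 10 μM positive, DMSO 0.5% negative; run in parallel with 48 h PbLuc assay at 37 °C, 5% CO2; viability by CellTiter-Glo luminescence, normalized to controls.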
row,Compound,cytotoxicity at 10 µM [%]
1,COc1cccc(N2CCN(C(=O)c3noc4c3CCCCC4)CC2)c1,9.4
2,CN1C(=N)NC(=O)/C1=C/c1ccc(-c2ccc(Br)cc2)o1,5.39
3,CC(C)CN1CC(O)CN(S(=O)(=O)c2ccccc2)CC1=O (stereo not drawn),1.74
4,O=C(CCC(=O)N1CCC(c2noc3cc(F)ccc23)CC1)NC1CC1,5.09
5,CCOCc1cnc2n1CCN(C(=O)Cc1ccco1)C2C (stereo not drawn),3.53
6,Cc1cnc(N2CCC3(CC2)CC(NC(=O)N(C)C)CO3)nc1 (stereo not drawn),6.31
7,Cc1nnc([C@H]2CC[C@@H]3[C@@H](CCN3CC3CCOCC3)O2)o1,10.1
8,O=C(c1ccsc1)N1C[C@H](N2CCOCC2)[C@@H]2OCCC[C@@H]21,8.28
9,CN(C)C(=O)CN1C[C@@H]2OCCN(c3ncc(F)cn3)[C@@H]2C1,-0.756
10,Cc1ccc(CN2CCCn3c(nc(Cn4ccnc4)cc3=O)C2)o1,5.89
11,O=C(c1cc(-n2cnnn2)ccc1Cl)N1CCN(c2ccccc2)CC1,11.3
12,COc1cccc(C2CC(=O)Nc3c2c(=O)n(C)c2ncnn32)c1 (stereo not drawn),-0.549
13,COc1cc(C)c2c(c1C)C[C@@H](C(C)C(=O)O)CC2 (stereo partly drawn),4.98
14,N#Cc1cccc(C(=O)N2CCc3ncc(Cn4cccn4)n3CC2)c1,5.84
15,Cc1ccc2c(c1)CCC21CCN(C(=O)CO)CC1,-8.13
16,Cc1cc(C(=O)NCc2ccco2)nn1C,-2.8
17,CCc1noc(C2CCN(C(=O)CCn3nc(C)cc3C)CC2)n1,-9.52
18,CN(C)Cc1cn(-c2ccccc2C(=O)NCCC2CCCN2C)cn1 (stereo not drawn),4.08
19,Cn1nccc1-c1cncc(C2CCCN(S(C)(=O)=O)C2)n1 (stereo not drawn),6.62
20,Cc1cc(-c2cnc(N3CCCC3)nc2C(C)C)on1,5.14
21,CCOCCN1CCC(c2cncc(C)n2)CC1,-2.58
22,CCc1cccc2cc(CN)c(=O)[nH]c12,3.54

row,Compound,cytotoxicity at 10 µM [%]
1,Nc1nc(N)c2c(n1)OC1(CCCN(Cc3nccs3)CC1)C2 (stereo not drawn),-2.25
2,c1ccc(Cc2cncc(C3CCCN3C3CCOCC3)n2)cc1 (stereo not drawn),1.4
3,Cc1cccc(NC(=O)c2cnc(C3CCCNC3)cn2)n1 (stereo not drawn),3.04
4,CC(=O)Nc1cc(CCC2CCN(C(=O)c3ccccn3)CC2)ccn1,-0.331
5,O=C(c1ccc(F)cc1)N1CCOC(c2nc(-c3ncccn3)no2)C1 (stereo not drawn),-12.4
6,O=C(N[C@@H]1CN(Cc2ccc(F)cc2)C[C@H]1O)c1cscn1,-11.7
7,O=C(C1CCCC1)N1CC2(CCN(C3COC3)C2)Cc2ccccc21 (stereo not drawn),10.1
8,O=C(Cc1c[nH]c2ncccc12)NCC(O)c1ccsc1 (stereo not drawn),5.46
9,NC(=O)c1cnc(NC(=O)CCc2ccco2)c(Cl)c1,3.42
10,CC(C)c1nnc2n1CCN(Cc1cc(Cl)c3c(c1)OCCO3)C2,0.549
11,COc1ccccc1CC(=O)N(C)Cc1cc(C)on1,4.76
12,COCCN(CC(F)F)c1cc(C(F)(F)F)nc2ncnn12,4.11
13,Cc1ccc(-c2nnc(NC(=O)c3ccn(C)c(=O)c3)[nH]2)s1,-1.15
14,CCc1nc(Cn2c(=O)c3c(C(F)(F)F)cc(C)nc3n2C)no1,2.58
15,Cc1cc(C[S+]([O-])Cc2ccccc2F)on1 (stereo not drawn),-8.37
16,CN(C)c1ccc(C(=O)Nc2ccn(Cc3ccccn3)n2)cn1,-0.677
17,COc1ccc(CC(=O)N2CCC(c3nnc4n3CCC4)CC2)cc1F,-1.65
18,O=C(CCN1CCc2cncnc2C1)N1CCc2sccc2C1,2.37
19,COc1cc(C2(C(=O)NC3CCC4(CC3)OCCO4)CC2)ccc1C,-13.2
20,N#Cc1ccc(S(=O)(=O)NCCn2ccnc2)cc1Cl,22.5
21,Cc1cccnc1NC(=O)CNC(=O)c1ccccc1Cl,-3.36
22,NC(=O)C1CCN(CCc2ccc(NCc3ccoc3)cc2)CC1,-26.2

row,Compound,cytotoxicity at 10 µM [%]
1,CC(NC1CCN(C(=O)C2CCCCC2)CC1)c1nccs1 (stereo not drawn),-4.22
2,CC(C)c1nnc2n1CCN(C(=O)c1ccccc1OCC1CC1)C2,10.5
3,CNC(=O)Cc1ccccc1NC(=O)C1CCN(C2CCCCC2)C1 (stereo not drawn),-0.355
4,OCCCN(CCc1cccc(F)c1)C1CC1,-8.9
5,CN(Cc1cccc(O)c1)Cc1cnn(C)c1,-0.198
6,Cc1nccn1-c1ncccc1CNC(=O)c1ccc(O)nc1,-7.55
7,CC(C)C(C)(C#N)NC(=O)Cn1cc(Cl)cn1 (stereo not drawn),1.18
8,CCN(CC)C(=O)Nc1cc2c(cc1SC)OCCO2,-7.87
9,O=C(Nc1cccc(OCc2ccc(F)cc2)c1)C1COCCO1 (stereo not drawn),1.18
10,CN(C)CCN(Cc1ccc(Cl)cc1)C(=O)c1cc[nH]n1,5.65
11,Cn1ccnc1-c1cccc(NC(=O)NCCCO)c1,-6.77
12,COCC(=O)N1CC[C@@H]2O[C@@H](C)C[C@H]2C1,-69.6
13,CC(C)CC(=O)N1CC(=O)c2sc(NC3CCCCC3)nc2C1,-7
14,COc1cccc(N2CCN(Cc3ccc4[nH]ccc4c3)CC2=O)c1,4.59
15,CCc1nc(CN(C)C(=O)C2CC(=O)N(c3cccc(O)c3)C2)no1 (stereo not drawn),-10.2
16,CCc1ncc2c(n1)CN(C(=O)CNC(=O)C(C)C)C2,7.28
17,Cc1ccc2[nH]c(C(=O)N3CCC4(CC3)C(=O)NCCN4C)nc2c1,1.43
18,O=C1CC(NS(=O)(=O)N2CCOCC2)CN1CCc1ccccc1 (stereo not drawn),14.4
19,CC(=O)N1CCN(Cc2ccc(F)c(C(F)(F)F)c2)CC(O)C1 (stereo not drawn),-6.87
20,Cc1nn(C)c2nc(-c3ccccn3)nc(NC[C@@H]3CCCO3)c12,7.49
21,CCc1ccccc1OC1CN(C(=O)c2cccs2)C1,13.7
22,Cc1noc(C)c1CN(Cc1cccnc1)C1CN2CCC1CC2 (stereo not drawn),1.91

row,Compound,cytotoxicity at 10 µM [%]
1,CC(C)c1nnc(CN2C(=O)OC[C@@H]2C(C)C)o1,14.3
2,COCC(=O)N1CC[C@]2(O)CCN(Cc3ccsc3)C[C@@H]2C1,0.196
3,CC(C)CS(=O)(=O)CCNc1ncccn1,-2.43
4,CCOCCc1nc(Cc2ccccc2)n[nH]1,7.9
5,Cc1nc(CNC(=O)c2cc(COc3cccc(F)c3)[nH]n2)n[nH]1,-2.52
6,COc1cccc(OCC2CCCN(C(=O)c3cc(C)n[nH]3)C2)c1 (stereo not drawn),-3.42
7,O=S1(=O)C[C@@H]2[C@H](C1)N(Cc1ccc3ccccc3c1)CCN2CC1CC1,1.99
8,CNC(=O)CN(C)c1nc(-c2ccc(C(N)=O)cc2)nc2c1CCNC2,3.62
9,NC(=O)c1ccnc(N2CCCC(CO)(Cc3ccccc3)C2)c1 (stereo not drawn),11.6
10,Cc1ccc(F)cc1NC(=O)C1CCCN1C(=O)C(C)C (stereo not drawn),-4.93
11,O=C(CCc1cc2n(n1)CCCN(Cc1ccccc1F)C2)NC1CC1,-12.8
12,COc1ccc(NC(=O)CCC2CCCN(Cc3ncon3)C2)c(C)c1 (stereo not drawn),0.523
13,Cn1ccnc1CN1CCOCC(Cc2ccccn2)C1 (stereo not drawn),7.17
14,Cc1cncc(C2CCCN(Cc3cccn3C)C2)n1 (stereo not drawn),8.25
15,CCc1nnc2n1CCN(C(=O)c1cc3cc(C)ccc3[nH]1)C2,0.893
16,Cn1nnc2cc(C(=O)N3CCC(Nc4cccnn4)CC3)ccc21,-2.85
17,O=C(COC1CCCCC1)NS(=O)(=O)c1ccc2c(c1)OCCCO2,3.85
18,CCc1nnc2n1CCN(Cc1cc(Cl)c3c(c1)OCCO3)C2,-8.95
19,O=C(Nc1ccccn1)N(CCO)Cc1ccccc1Br,-14.4
20,Cc1c[nH]cc1C(=O)N1CCN(Cc2nc(C(C)C)no2)CC1,-4.54
21,Cc1cnc(CN2CCCC(c3cc(C(F)(F)F)[nH]n3)C2)cn1 (stereo not drawn),-0.168
22,Cc1nc(-c2ccco2)ccc1C(=O)N1CCCC1Cn1cccn1 (stereo not drawn),5.61

row,Compound,cytotoxicity at 10 µM [%]
1,O=C(c1cccc(N2CCCC2=O)c1)N1CCCC(n2cncn2)C1 (stereo not drawn),-12
2,Cc1cccc(-n2cc(C(=O)N3CCCC(n4ccnc4)C3)nn2)c1 (stereo not drawn),5.39
3,CNC(=O)N1CCC2(CC1)CNc1ccc(F)cc12,10.1
4,CCC1=N[C@@]2(CC[C@@H]3CN(Cc4ccccc4F)C[C@@H]32)C(=O)N1,-1.22
5,CC(C)N1CC[C@@H]2[C@H](COCC3CC3)CN(C)C(=O)[C@@H]2CC1,6.8
6,O=C(NCC1CCOCC1)[C@H]1C[C@@H]2CCN(Cc3ccncc3)C[C@@H]2O1,-14.1
7,Cc1noc(C)c1CN1C[C@H](OCC(=O)N(C)C)[C@H]2OCCC[C@H]21,8.34
8,Cc1noc(C)c1CN1CCCC2(C1)CN(Cc1nccn1C)CCO2 (stereo not drawn),7.69
9,Cc1noc(C)c1C(=O)N1CC[C@]2(C[C@@H](OCc3cccnc3)CO2)C1,-79.7
10,CCOCC1c2c(ncn2C(C)C)CCN1C(C)C (stereo not drawn),10.5
11,CCCS(=O)(=O)N1CCO[C@H]2[C@@H](Oc3cccnc3)CC[C@@H]21,-3.15
12,O=C(NCc1ccco1)[C@@H]1CCO[C@@H]2CCN(c3ccncn3)C[C@H]21,0.118
13,CCC(=O)Nc1ccc2c(c1)C1(CCOCC1)CN2CCF,-87.4
14,CNC(=O)[C@H]1C[C@@H]2CN(C(=O)c3cccnc3)C[C@@H]2N1S(C)(=O)=O,-4.12
15,c1cc2c(cc1CN1CC[C@H]3CO[C@H](CN4CCCC4)[C@H]3C1)OCO2,0.355
16,O=C1[C@H]2CN(C3CCOC3)C[C@H]2CN1c1ccccc1 (stereo partly drawn),7.16
17,O=C([C@H]1CCCO1)N1CCCC2(CCN(Cc3ccncc3)C2=O)C1 (stereo partly drawn),11.9
18,Cn1cnc(S(=O)(=O)N2C[C@H]3CC[C@@H](C2)N(Cc2cscn2)C3=O)c1,-20.2
19,CS(=O)(=O)N1C[C@H]2CC[C@@H](C1)N(Cc1ccsc1)C2,44.7
20,O=C(CSc1ccccc1)N1C[C@@H]2CC[C@H]1CN(Cc1ccncc1)C2,-0.143
